A short description of assay [1]: nonspecific flux increase, KCNQ1-free cells – parental CHO cells, counter-screen for KCNQ1 potentiator project (AID 493006;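 active = duplicate-averaged activation above buffer control mean plus 5 SD of those controls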). Particulars: parental CHO-K1 cells, FluxOR thallium flux, at 10 µM; active compounds read high. The procedure, abridged: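 Material: parental CHO-K1 cells, FluxOR dye-loaded; Also added: Potassium/thallium depolarization pulse; Schedule: overnight 37 °C plating, 90 min dye, 20 min dark compound; Signal: kinetic FluxOR fluorescence, 10 s baseline, 110 s after stimulus.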

The target of assay [2] is Potassium voltage-gated channel subfamily KQT member 1 (Homo sapiens) (UniProt P51787). The assay is described as follows: enhancement of KCNQ1 channel thallium flux – FluxOR thallium flux, CHO cells, duplicates, confirmation (AID 493007).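 For outcome: cells depolarized by a potassium plus thallium sulfate stimulus after compound.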 The note with it: KCNQ1 cell line, FluxOR thallium flux fluorescence, at 10 µM; active compounds read high, % of reference activator effect, buffer zero. The procedure, abridged: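 System: KCNQ1-expressing CHO cell line; technique: kinetic thallium influx fluorescence with FluxOR dye, 10 s baseline, 110 s post-stimulus; timing: dye 90 min then compound 20 min, both at room temperature; controls: buffer-only wells as 0% and R-L3 activator as 100%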

Assay [3] has as its target Potassium voltage-gated channel subfamily KQT member 2 (Rattus norvegicus) (UniProt O88943). The assay is described as follows: KCNQ2 thallium flux enhancement – KCNQ2-CHO-K1 cells, selectivity assay for KCNQ1 potentiator project (AID 493009;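 active = mean duplicate potentiation above the buffer control mean plus 5 SD of buffer wells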;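 note: assay conditions were tuned for KCNQ1 rather than KCNQ2 modulators; signal is max minus min fluorescence divided by baseline after thallium stimulus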). The note with it: FluxOR thallium flux fluorescence, at 10 µM; active compounds read high, scaled: buffer 0, activator control 100.
The target in assay [4] is Potassium voltage-gated channel subfamily KQT member 1 (Homo sapiens) (UniProt P51787). The assay is described as follows: KCNQ1 activators by electrophysiology – IonWorks patch clamp, KCNQ1-CHO cells, orthogonal assay for KCNQ1 potentiator project, confirmation (AID 493184;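 active = current rise at least 3 SD above the untreated control mean in each of two repeat wells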;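 for current potentiation: percent change of the same well's current before compound addition so 0% = no change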). The note with it: automated patch clamp current, at 10 µM; active compounds read high. The method, boiled down: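 Test system: KCNQ1-expressing CHO cells. Medium: pH 7.4 external bath. Probe or stimulus: voltage step from -90 mV holding to +40 mV, 2,000 ms. Compound: 10 µM final, single point. Detection: automated perforated-patch electrophysiology. Read-out: percent current increase versus pre-compound level. Repeats: two replicates.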

The target in assay [5] is Potassium voltage-gated channel subfamily E member 1 (Homo sapiens) + Potassium voltage-gated channel subfamily KQT member 1 (Homo sapiens) (UniProt P15382+P51787). Briefly: KCNQ1-E1 channel activation – thallium flux, CHO-K1 KCNQ1/E1 cells, selectivity assay for KCNQ1 potentiator project, confirmation (AID 493186;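 active = mean duplicate activation above the buffer control mean plus 5 SD of those controls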). Particulars: FluxOR thallium flux, at 10 µM; active compounds read high. The method, boiled down: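 Material: CHO-K1 cells with KCNQ1/E1 / Timing: dye 90 min, compound 20 min, room temperature / Technique: kinetic thallium-sensitive FluxOR dye fluorescence / Read-out: percent activation scaled between buffer and R-L3 ratio signals / Replicates: tested in duplicate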

We go through 30 compounds from PubChem BioAssay.

The structures appear in SMILES notation. Activity calls are given as the source filed them.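 Rule for the calls, unless noted: active = potentiation averaged over duplicate wells exceeding buffer-only control mean by more than 3 SD; inactive = the rest.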

Potassium voltage-gated channel subfamily KQT member 1 (Homo sapiens), sequence (P51787 whole entry, looked up): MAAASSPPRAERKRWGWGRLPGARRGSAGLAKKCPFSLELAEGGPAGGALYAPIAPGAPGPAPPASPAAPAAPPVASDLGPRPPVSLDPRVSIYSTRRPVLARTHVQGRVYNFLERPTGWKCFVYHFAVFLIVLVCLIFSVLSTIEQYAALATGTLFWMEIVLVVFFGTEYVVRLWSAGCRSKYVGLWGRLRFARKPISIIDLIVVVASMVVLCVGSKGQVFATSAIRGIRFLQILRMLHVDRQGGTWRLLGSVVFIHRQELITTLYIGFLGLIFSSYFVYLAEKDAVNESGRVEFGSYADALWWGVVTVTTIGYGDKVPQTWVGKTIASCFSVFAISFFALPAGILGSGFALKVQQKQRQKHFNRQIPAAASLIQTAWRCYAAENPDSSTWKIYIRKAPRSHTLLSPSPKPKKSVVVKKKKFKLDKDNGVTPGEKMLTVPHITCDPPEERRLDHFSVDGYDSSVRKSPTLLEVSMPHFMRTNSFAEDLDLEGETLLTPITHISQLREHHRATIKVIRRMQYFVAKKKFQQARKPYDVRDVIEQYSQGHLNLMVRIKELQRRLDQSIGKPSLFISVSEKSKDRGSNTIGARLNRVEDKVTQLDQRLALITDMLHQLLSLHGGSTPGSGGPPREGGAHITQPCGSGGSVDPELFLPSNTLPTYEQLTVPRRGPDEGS
Potassium voltage-gated channel subfamily KQT member 2 (Rattus norvegicus), sequence (O88943 whole entry, looked up): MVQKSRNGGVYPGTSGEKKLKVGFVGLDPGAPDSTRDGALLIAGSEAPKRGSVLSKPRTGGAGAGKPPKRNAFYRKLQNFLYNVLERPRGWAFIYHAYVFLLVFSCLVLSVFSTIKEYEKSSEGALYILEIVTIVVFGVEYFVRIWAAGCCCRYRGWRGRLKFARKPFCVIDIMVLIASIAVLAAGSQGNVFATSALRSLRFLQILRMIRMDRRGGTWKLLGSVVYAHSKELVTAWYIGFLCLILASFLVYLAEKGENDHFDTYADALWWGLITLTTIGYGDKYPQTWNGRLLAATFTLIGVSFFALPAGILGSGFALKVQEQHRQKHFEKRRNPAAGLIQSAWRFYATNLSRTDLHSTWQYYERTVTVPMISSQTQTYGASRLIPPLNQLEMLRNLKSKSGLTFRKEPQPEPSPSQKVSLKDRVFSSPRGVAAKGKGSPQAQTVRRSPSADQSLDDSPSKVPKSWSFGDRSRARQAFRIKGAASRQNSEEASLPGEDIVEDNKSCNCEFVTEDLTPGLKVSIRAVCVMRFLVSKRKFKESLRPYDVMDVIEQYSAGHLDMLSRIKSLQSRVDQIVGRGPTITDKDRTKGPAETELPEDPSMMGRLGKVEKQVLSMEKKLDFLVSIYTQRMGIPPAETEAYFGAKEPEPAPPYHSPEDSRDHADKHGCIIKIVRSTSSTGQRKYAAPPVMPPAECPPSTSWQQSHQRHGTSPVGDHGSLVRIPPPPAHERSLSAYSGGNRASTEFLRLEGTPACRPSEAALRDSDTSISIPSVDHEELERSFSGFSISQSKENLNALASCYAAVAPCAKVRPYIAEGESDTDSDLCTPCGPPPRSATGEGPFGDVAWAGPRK
Potassium voltage-gated channel subfamily E member 1 (Homo sapiens) + Potassium voltage-gated channel subfamily KQT member 1 (Homo sapiens), sequence (P51787 whole entry, looked up): as the sequence (P51787 whole entry, looked up) above

In the case of `C=CS(=O)(=O)c1sc(Cl)c(N2CCOCC2)c1[N+](=O)[O-]`, the result in assay [1], in assay [3], in assay [4] and in assay [5] was inactive. For the same compound, in assay [2], the potentiation is 19% (active).

In the case of `Cc1ccc(C(=O)OCC(=O)NCCC2=CCCCC2)s1`, the outcome in assay [1], in assay [2], in assay [3], in assay [4] and in assay [5] was inactive.

`CN(C)CCCN(C(=O)CCOc1ccccc1)c1nc2c(F)cccc2s1`: the outcome in assay [1], in assay [2], in assay [3], in assay [4] and in assay [5] was inactive.

As to `N#Cc1ccccc1OCCN1C(=O)c2ccccc2C1=O`, the outcome in assay [1], in assay [2], in assay [3], in assay [4] and in assay [5] was inactive.

Consider `CCc1cc(=O)oc2cc(OC(C)C(=O)NCC(O)c3ccccc3)c(Cl)cc12` (stereo not given), for which the result in assay [1], in assay [2], in assay [3], in assay [4] and in assay [5] was inactive.

On to `O=C(CCN1Cc2ccccc2C1)c1ccc2c(c1)OCCO2`, for which the outcome in assay [1], in assay [3], in assay [4] and in assay [5] was inactive. For the same compound, the potentiation in assay [2] was 45.5% (active).

With `CC(C1CC2CCC1C2)n1c(-c2ccco2)n[nH]c1=S` (stereo not given), the result in assay [1], in assay [2], in assay [3], in assay [4] and in assay [5] was inactive.

As for `O=C(CN1CCCCCC1)Nc1ccc(Oc2ccccc2)cc1`, the outcome in assay [1], in assay [2], in assay [3], in assay [4] and in assay [5] was inactive.

On to `Cc1ccccc1CS(=O)(=O)c1nnc([C@H](Cc2ccccc2)NC(=O)OC(C)(C)C)o1`, for which the outcome in assay [1], in assay [3], in assay [4] and in assay [5] was inactive. Moreover, in assay [2], the potentiation is 22.5% (active).

Take `CCCCn1c(=O)[nH]c(=O)c2c1nc(Cn1ncc(Cl)c(Cl)c1=O)n2CCC`: the outcome in assay [1], in assay [2], in assay [3], in assay [4] and in assay [5] was inactive.

With `Fc1ccc(/C=N/n2c(C3CCCCC3)n[nH]c2=S)cc1`, the result in assay [1], in assay [2], in assay [3], in assay [4] and in assay [5] was inactive.

Regarding `Cc1cc(C)c2c(n1)nn1c(NCCCN(C)C)cc(C)nc21`, the result in assay [1], in assay [2], in assay [3], in assay [4] and in assay [5] was inactive.

As for `CCOC(=O)c1c(C)nc2sc3c(=O)n(-c4ccc(OC)cc4)cnc3c2c1-c1ccc(OC)cc1`, the outcome in assay [1], in assay [2], in assay [3], in assay [4] and in assay [5] was inactive.

Take `CCCn1c(SCC(=O)Nc2ccccc2C(=O)OC)nc2c1c(=O)n(C)c(=O)n2C`: the outcome in assay [1], in assay [3], in assay [4] and in assay [5] was inactive. The potentiation in assay [2] is 120% (active).

As to `CC1CC(=S)Nc2ccccc2N1C(=O)Nc1ccccc1` (stereo not given), the result in assay [1], in assay [2], in assay [3], in assay [4] and in assay [5] was inactive.

As for `COc1ccc(C(=O)/C=C/C(=O)N(CC(=O)NC2CCCCC2)Cc2cccs2)c(O)c1`, the result in assay [1], in assay [2], in assay [3], in assay [4] and in assay [5] was inactive.

With `CCOC(=O)C1=C(CC)Nc2ccccc2N=C1NC(=O)CCNC(C)=O`, the result in assay [1], in assay [2], in assay [3], in assay [4] and in assay [5] was inactive.

With `CC(NC(=O)c1ccco1)C(=O)N(C)Cc1ccc(C(F)(F)F)cc1` (stereo not given), the result in assay [1], in assay [2], in assay [3], in assay [4] and in assay [5] was inactive.

With `S=c1[nH]c(-c2cccs2)cn1-c1ccccc1`, the result in assay [1], in assay [4] and in assay [5] was inactive. In addition, the potentiation in assay [2] was 26% (active); in assay [3], 151% (active).

For the compound `COc1ccc(C2SCC(=O)N2c2nc3ccccc3s2)cc1` (stereo not given), the result in assay [1], in assay [2], in assay [3] and in assay [5] was inactive. The current potentiation in assay [4] is 26.4% (active).

Regarding `Cc1cc(C)cc(-n2c(C)cc(/C=C3\C(=N)N4N=C(CC(C)C)SC4=NC3=O)c2C)c1`, the outcome in assay [1], in assay [3], in assay [4] and in assay [5] was inactive. Further, the potentiation in assay [2] is 21.5% (active).

For the compound `Cc1cc(-c2cccs2)c(C#N)c(=S)[nH]1`, the result in assay [1], in assay [2], in assay [3], in assay [4] and in assay [5] was inactive.

Regarding `Nc1nnc(SCC(=O)N2CCN(c3ccccc3)CC2)n1-c1ccccc1`, the result in assay [1], in assay [2], in assay [3], in assay [4] and in assay [5] was inactive.

Turning to `CS(=O)(=O)N1CCc2cc(-c3csc(NC(=O)C(c4ccccc4)c4ccccc4)n3)ccc21`, the result in assay [1], in assay [2], in assay [3], in assay [4] and in assay [5] was inactive.

As for `Cc1ccc(/C(O)=C/C(=O)C(=O)NNC(=O)C(O)(c2ccccc2)c2ccccc2)cc1`, the outcome in assay [1], in assay [2], in assay [3], in assay [4] and in assay [5] was inactive.

`CCN(Cc1ccccc1)C1CCN(Cc2ccccc2)CC1`: the result in assay [1], in assay [2], in assay [3], in assay [4] and in assay [5] was inactive.

For the compound `COc1ccc(-c2nonc2NC(=O)c2oc3ccccc3c2C)cc1OC`, the outcome in assay [1], in assay [2], in assay [3], in assay [4] and in assay [5] was inactive.

In the case of `S=c1[nH]nc(-c2cccs2)n1/N=C/c1cn(-c2ccccc2)nc1-c1ccccc1`, the outcome in assay [1], in assay [3], in assay [4] and in assay [5] was inactive. Moreover, the potentiation in assay [2] was 22% (active).

As to `Cc1ccc(C(=O)C2=C(O)C(=O)N(CCCN3CCOCC3)C23C(=O)N(C)c2ccccc23)o1` (stereo not given), the result in assay [1], in assay [2], in assay [3], in assay [4] and in assay [5] was inactive.

In the case of `NC(=O)CN1C(=O)NC2(CCOc3ccccc32)C1=O` (stereo not given), the outcome in assay [1], in assay [2], in assay [3], in assay [4] and in assay [5] was inactive.
